Experiments:
Format in all cases: cell-based
[1] = molecular target: T1, Serine/threonine-protein kinase TBK1 (Homo sapiens) (UniProt Q9UHD2); assay: Inhibition of TBK1 Lys2 labeling site in human A-375 cells at 0.5 uM by KiNativ Profiling analysis relative to control
T1 sequence (whole entry): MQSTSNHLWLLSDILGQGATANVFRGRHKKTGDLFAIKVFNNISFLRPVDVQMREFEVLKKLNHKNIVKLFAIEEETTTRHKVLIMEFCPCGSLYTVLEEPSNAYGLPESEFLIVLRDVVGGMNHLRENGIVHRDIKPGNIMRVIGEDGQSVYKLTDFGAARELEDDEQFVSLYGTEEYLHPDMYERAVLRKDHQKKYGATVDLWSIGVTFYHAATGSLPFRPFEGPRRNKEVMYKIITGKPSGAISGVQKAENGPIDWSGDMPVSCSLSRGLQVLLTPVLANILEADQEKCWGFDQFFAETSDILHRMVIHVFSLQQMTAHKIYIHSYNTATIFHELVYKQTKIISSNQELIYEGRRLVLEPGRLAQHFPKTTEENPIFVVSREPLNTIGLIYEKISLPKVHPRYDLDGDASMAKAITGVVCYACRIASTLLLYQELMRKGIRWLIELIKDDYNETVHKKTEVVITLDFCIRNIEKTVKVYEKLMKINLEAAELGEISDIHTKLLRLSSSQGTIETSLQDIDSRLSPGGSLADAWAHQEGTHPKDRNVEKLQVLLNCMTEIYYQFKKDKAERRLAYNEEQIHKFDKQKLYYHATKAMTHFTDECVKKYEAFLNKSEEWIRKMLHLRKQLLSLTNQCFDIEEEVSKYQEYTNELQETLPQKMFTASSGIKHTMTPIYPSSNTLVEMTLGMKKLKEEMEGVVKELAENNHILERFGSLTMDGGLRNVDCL

[2] = molecular target: T2, Inhibitor of nuclear factor kappa-B kinase subunit epsilon (Homo sapiens) (UniProt Q14164); assay: Inhibition of IKKe Lys2 labeling site in human A-375 cells at 0.05 uM by KiNativ Profiling analysis relative to control
T2 sequence (whole entry): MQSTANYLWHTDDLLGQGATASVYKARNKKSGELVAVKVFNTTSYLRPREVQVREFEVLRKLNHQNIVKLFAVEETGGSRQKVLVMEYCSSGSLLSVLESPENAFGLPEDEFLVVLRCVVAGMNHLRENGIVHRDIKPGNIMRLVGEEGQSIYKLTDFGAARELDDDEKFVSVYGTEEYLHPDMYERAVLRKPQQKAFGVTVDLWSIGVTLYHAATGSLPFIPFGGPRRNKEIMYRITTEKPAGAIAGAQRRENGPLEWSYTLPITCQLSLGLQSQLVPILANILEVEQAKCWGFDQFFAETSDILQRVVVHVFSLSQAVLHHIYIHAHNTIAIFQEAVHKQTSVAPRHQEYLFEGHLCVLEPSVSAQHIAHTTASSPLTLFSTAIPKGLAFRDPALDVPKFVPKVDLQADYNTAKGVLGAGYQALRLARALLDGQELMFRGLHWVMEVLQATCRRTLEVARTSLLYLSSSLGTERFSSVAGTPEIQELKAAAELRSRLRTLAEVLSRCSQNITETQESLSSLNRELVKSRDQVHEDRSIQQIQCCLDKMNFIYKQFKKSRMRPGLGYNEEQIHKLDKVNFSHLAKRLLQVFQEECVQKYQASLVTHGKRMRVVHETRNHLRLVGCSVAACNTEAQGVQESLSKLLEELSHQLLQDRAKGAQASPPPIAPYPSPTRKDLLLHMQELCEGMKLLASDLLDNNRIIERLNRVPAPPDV

[3] = molecular target: T3, Serine/threonine-protein kinase greatwall (Homo sapiens) (UniProt Q96GX5); assay: Inhibition of MASTL ATP Loop labeling site in human A-375 cells at 0.05 uM by KiNativ Profiling analysis relative to control
T3 sequence (whole entry): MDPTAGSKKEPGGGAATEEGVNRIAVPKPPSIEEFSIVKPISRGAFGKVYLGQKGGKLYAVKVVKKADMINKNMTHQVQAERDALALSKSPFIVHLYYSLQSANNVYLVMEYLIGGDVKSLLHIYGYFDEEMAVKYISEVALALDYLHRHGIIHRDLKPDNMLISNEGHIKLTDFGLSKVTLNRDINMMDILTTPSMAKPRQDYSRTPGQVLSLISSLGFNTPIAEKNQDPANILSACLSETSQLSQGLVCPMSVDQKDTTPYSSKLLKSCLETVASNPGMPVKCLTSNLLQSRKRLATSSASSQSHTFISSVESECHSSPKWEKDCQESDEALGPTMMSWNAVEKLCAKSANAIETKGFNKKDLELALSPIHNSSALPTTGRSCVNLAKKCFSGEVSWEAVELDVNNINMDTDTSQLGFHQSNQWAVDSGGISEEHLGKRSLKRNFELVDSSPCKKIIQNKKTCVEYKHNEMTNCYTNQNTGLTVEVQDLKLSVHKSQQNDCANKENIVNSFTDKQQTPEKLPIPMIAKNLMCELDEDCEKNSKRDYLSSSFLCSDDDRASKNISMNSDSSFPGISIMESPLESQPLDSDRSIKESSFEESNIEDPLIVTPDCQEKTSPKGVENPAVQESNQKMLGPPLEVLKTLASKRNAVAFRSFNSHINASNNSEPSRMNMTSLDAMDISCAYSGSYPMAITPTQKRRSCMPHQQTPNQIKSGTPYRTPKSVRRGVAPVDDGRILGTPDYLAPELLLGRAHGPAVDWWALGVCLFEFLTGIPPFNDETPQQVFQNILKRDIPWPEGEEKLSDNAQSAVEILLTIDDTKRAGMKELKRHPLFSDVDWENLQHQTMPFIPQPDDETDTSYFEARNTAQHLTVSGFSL

[4] = molecular target: Casein kinase II subunit alpha (Homo sapiens) (UniProt P68400); assay: Inhibition of CK2a1 Protein Kinase Domain in human A-375 cells at 5 uM by KiNativ Profiling analysis relative to control
Sequence of Casein kinase II subunit alpha (Homo sapiens) (P68400 whole entry, looked up, the tested form may be a part): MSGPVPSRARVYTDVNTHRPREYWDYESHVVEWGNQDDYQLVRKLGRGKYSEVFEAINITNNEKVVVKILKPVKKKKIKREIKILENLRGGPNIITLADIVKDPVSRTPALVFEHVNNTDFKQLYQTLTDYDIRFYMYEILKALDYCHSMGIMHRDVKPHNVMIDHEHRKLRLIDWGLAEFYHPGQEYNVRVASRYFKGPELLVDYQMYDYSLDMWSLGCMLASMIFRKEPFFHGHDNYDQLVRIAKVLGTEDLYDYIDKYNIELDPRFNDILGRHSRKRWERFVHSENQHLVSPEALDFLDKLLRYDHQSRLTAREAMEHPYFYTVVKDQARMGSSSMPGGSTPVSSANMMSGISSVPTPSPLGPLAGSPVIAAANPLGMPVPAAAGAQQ
Outline: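 Intact A375 melanoma cells were treated with compound at 5 or 0.5 μM, then lysed. Lysate kinases were labeled with a lysine-reactive ATP or ADP-biotin probe (KiNativ). Inhibition is read as protection of each kinase labeling site from probe labeling.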

Compound	inhibition [1] [%]	inhibition [2] [%]	inhibition [3] [%]	inhibition [4] [%]
CCN1CCN(Cc2ccc(NC(=O)c3ccc(C)c(/C=C/c4cnc5[nH]ccc5c4OC)c3)cc2C(F)(F)F)CC1	16.9	19.8	-6.2	1
CCN1CCN(Cc2ccc(NC(=O)c3ccc(C)c(Oc4ccnc5[nH]ccc45)c3)cc2C(F)(F)F)CC1	35.7	29.2	2	15.4

Source: ChEMBL document CHEMBL5696442, “Discovery of type II inhibitors of TGFβ-activated kinase 1 (TAK1) and mitogen-activated protein kinase kinase kinase kinase 2 (MAP4K2)” (J Med Chem, 2015)
